Results reported in ChEMBL document CHEMBL3593164, “Rational Design and Synthesis of Thioridazine Analogues as Enhancers of the Antituberculosis Therapy” (J Med Chem, 2015).
pIC50: −log10 of the molar value. Values after ≈ are worked out from the molar mass of the structure shown. Active and inactive are the calls of the source. The calls are words filed in the database; no cut-off is given here.

How the values were obtained:
[1] = tested on: Mycolicibacterium smegmatis; assay: Antimycobacterial activity against Mycobacterium smegmatis MC2 155 after 3 days by broth microdilution method; type: functional; conditions: str. MC2 155, 72 h
In short: (§1)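 Growth inhibition of M. smegmatis mc²155 (ATCC700084) or M. tuberculosis H37Rv (ATCC27294) determined by broth microdilution; MIC in µg/mL. Where no exact MIC was reachable, the highest concentration technically testable is reported as a lower bound.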

[2] = tested on: Mycolicibacterium smegmatis MC2 155
[3] = tested on: Mycobacterium tuberculosis; assay: Antimycobacterial activity against Mycobacterium tuberculosis H37Rv after 3 days by broth microdilution method; type: functional; conditions: 72 h; in short: as §1
[4] = tested on: Mycobacterium tuberculosis; assay: Antimycobacterial activity against Mycobacterium tuberculosis H37Rv infected in human monocyte-derived macrophages assessed as reduction of colony forming unit at 1.25 ug/ml after 3 weeks by broth microdilution method; type: functional, organism-based
In short: (§2)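 Human monocyte-derived macrophages infected with M. tuberculosis H37Rv; each compound added at a concentration giving ≥90% macrophage viability over 3 days of treatment, alone or combined with INH or RIF at a non-antibiotic inhibitory concentration. The read-out was intracellular killing.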

[5] = tested on: Mycobacterium tuberculosis; assay: Antimycobacterial activity against Mycobacterium tuberculosis H37Rv infected in human monocyte-derived macrophages assessed as reduction of colony forming unit at 40 ug/ml after 3 weeks by broth microdilution method in presence of 0.05 ug/ml of isoniazid; type: functional, organism-based; in short: as §2
[6] = tested on: Mycobacterium tuberculosis; assay: Antimycobacterial activity against Mycobacterium tuberculosis H37Rv infected in human monocyte-derived macrophages assessed as reduction of colony forming unit at 16 ug/ml after 3 weeks by broth microdilution method in presence of 0.05 ug/ml of isoniazid; type: functional, organism-based; in short: as §2
[7] = tested on: Mycobacterium tuberculosis; assay: Antimycobacterial activity against Mycobacterium tuberculosis H37Rv infected in human monocyte-derived macrophages assessed as reduction of colony forming unit at 16 ug/ml after 3 weeks by broth microdilution method; type: functional, organism-based; in short: as §2
[8] = Ratio of thioridazine IC50 to compound IC50 for human PBMC; type: ADME, cell-based; conditions: PBMC (peripheral blood mononuclear cells), read-out: Ratio IC50
[9] = tested on: Mycobacterium tuberculosis; assay: Antimycobacterial activity against Mycobacterium tuberculosis H37Rv infected in human monocyte-derived macrophages assessed as reduction of colony forming unit at 1.25 ug/ml after 3 weeks by broth microdilution method in presence of 0.05 ug/ml of isoniazid; type: functional, organism-based; in short: as §2
[10] = tested on: PBMC; assay: Cytotoxicity against human PBMC assessed as cell viability after 3 days by AlamarBlue assay; type: cell-based; conditions: 72 h
[11] = tested on: Mycobacterium tuberculosis; assay: Antimycobacterial activity against Mycobacterium tuberculosis H37Rv infected in human monocyte-derived macrophages assessed as reduction of colony forming unit at 0.078 ug/ml after 3 weeks by broth microdilution method; type: functional, organism-based; in short: as §2
[12] = tested on: Mycobacterium tuberculosis; assay: Antimycobacterial activity against Mycobacterium tuberculosis H37Rv infected in human monocyte-derived macrophages assessed as reduction of colony forming unit at 16 ug/ml after 3 weeks by broth microdilution method in presence of 0.5 ug/ml of rifampin; type: functional, organism-based; in short: as §2
[13] = tested on: Mycobacterium tuberculosis; assay: Antimycobacterial activity against Mycobacterium tuberculosis H37Rv infected in human monocyte-derived macrophages assessed as reduction of colony forming unit at 40 ug/ml after 3 weeks by broth microdilution method in presence of 0.5 ug/ml of rifampin; type: functional, organism-based; in short: as §2
[14] = tested on: Mycobacterium tuberculosis; assay: Antimycobacterial activity against Mycobacterium tuberculosis H37Rv infected in human monocyte-derived macrophages assessed as reduction of colony forming unit at 0.078 ug/ml after 3 weeks by broth microdilution method in presence of 0.5 ug/ml of rifampin; type: functional, organism-based; in short: as §2
[15] = tested on: Mycobacterium tuberculosis; assay: Antimycobacterial activity against Mycobacterium tuberculosis H37Rv infected in human monocyte-derived macrophages assessed as reduction of colony forming unit at 0.078 ug/ml after 3 weeks by broth microdilution method in presence of 0.05 ug/ml of isoniazid; type: functional, organism-based; in short: as §2
[16] = tested on: Mycobacterium tuberculosis; assay: Antimycobacterial activity against Mycobacterium tuberculosis H37Rv infected in human monocyte-derived macrophages assessed as reduction of colony forming unit at 1.25 ug/ml after 3 weeks by broth microdilution method in presence of 0.5 ug/ml of rifampin; type: functional, organism-based; in short: as §2
[17] = tested on: Mycobacterium tuberculosis; assay: Antimycobacterial activity against Mycobacterium tuberculosis H37Rv infected in human monocyte-derived macrophages assessed as reduction of colony forming unit at 40 ug/ml after 3 weeks by broth microdilution method; type: functional, organism-based; in short: as §2

SMILES	MIC [1]	RFU [2]	MIC [3]	Activity [4]	Activity [5]	Activity [6]	Activity [7]	selectivity ratio [8]	Activity [9]	pIC50 [10]	Activity [11]	Activity [12]	Activity [13]	Activity [14]	Activity [15]	Activity [16]	Activity [17]
Cc1c(Cc2ccccc2)c(=O)n2c3ccccc3n(CCC3CCCCN3C)c2c1C#N (racemic)	> 64 µg/mL	0.66															
CN1CCCCC1CCn1c2ccccc2c2ccccc21 (racemic)	256 µg/mL (≈ 875 µM)	0.95	128 µg/mL (≈ 438 µM)	Active	Active	Active	Active	2	Active	4.52	Active	Active	Active	Active	Active	Active	Active
c1ccc(CCn2c3ccccc3c3ccccc32)nc1	> 64 µg/mL	-0.17															
CN1CCCCC1CCN1CCCC1 (racemic)	> 256 µg/mL	0.39															
COc1ccc(N(CCC2CCCCN2C)C(C)C)cc1OC (racemic)	> 256 µg/mL	1.17	> 256 µg/mL	Active	Active	Active	Active		Active	3.58	Active	Active	Active	Active	Active	Active	Active
COc1ccc(C(C#N)(CCC2CCCCN2C)C(C)C)cc1OC (mixture of isomers)	> 256 µg/mL	0.72															
CN1CCCCC1CCn1cnc2ccccc21 (racemic)	> 256 µg/mL	15.3	> 256 µg/mL	Active	Active	Active	Active		Active	3.15	Active	Active	Active	Active	Active	Active	Active
c1ccc2c(c1)c1ccccc1n2CCN1CCCCC1	> 256 µg/mL	0.08															
COc1ccc(N(CCC2CCCCN2C)c2ccccc2)cc1OC (racemic)	256 µg/mL (≈ 722 µM)	0.76															
CN1CCCCC1CCn1c2ccccc2c(=O)c2ccccc21 (configuration not stated)	64 µg/mL (≈ 200 µM)	0.94								5.63							
CN1CCCCC1CCn1ccc2ccc(Br)cc21 (racemic)	64 µg/mL (≈ 199 µM)	0.81	> 256 µg/mL	Active	Active	Active	Active	2	Active	4.49	Active	Active	Active	Active	Active	Active	Active
CN1CCCCC1CCN(c1ccccc1)c1ccccc1 (racemic)	> 64 µg/mL	0.61															
COc1ccc(CCN(C)CCCC(C#N)(c2ccc(OC)c(OC)c2)C(C)C)cc1OC (configuration not stated) [VERAPAMIL]	800 µg/mL (≈ 1760 µM)		512 µg/mL (≈ 1130 µM)							3.93							
CN1CCCCC1CCn1c(C(=O)NC23CC4CC(CC(C4)C2)C3)cc2cc(Cl)ccc21 (mixture of isomers)	> 256 µg/mL	0.17															
CSc1ccc2c(c1)N(CCC1CCCCN1C)c1ccccc1S2 (configuration not stated) [THIORIDAZINE]	30 µg/mL (≈ 81 µM)	0.82	15 µg/mL (≈ 40.5 µM)							4.86							
